# According to ChEMBL document CHEMBL4219038, “1-Thiazol-2-yl-N-3-methyl-1H-pyrozole-5-carboxylic acid derivatives as antitumor agents” (Bioorg Med Chem Lett, 2017):
# Active and inactive are the calls of the source. The rule behind the calls is not given here.
# Tests used:
# Jurkat = assay: Antiproliferative activity against human Jurkat cells; format: functional, cell-based
# HCT-116 [1] = assay: Antiproliferative activity against human HCT116 cells; format: functional, cell-based
# A2780 = assay: Antiproliferative activity against human A2780 cells; format: functional, cell-based
# NCI-H460 = assay: Antiproliferative activity against human NCI-H460 cells; format: functional, cell-based
# MIA PaCa-2 = assay: Antiproliferative activity against human MIAPaCa2 cells; format: functional, cell-based
# MCF7 = assay: Antiproliferative activity against human MCF7 cells; format: functional, cell-based
# MCF-10A = assay: Antiproliferative activity against human MCF10A cells; format: cell-based
# B cell = assay: Antiproliferative activity against human primary B cells; format: cell-based
# HCT-116 [2] = assay: Induction of quiescence in human HCT116 cells by high content cell imaging studies; format: functional, cell-based
# [3] = Kinetic solubility of the compound in PBS buffer at pH 7.4 in presence of 10% FBS; format: physicochemical; conditions: PBS buffer with 10% FBS, read-out: Kinetic_solubility
# [4] = Protein binding in human plasma; format: ADME, cell-free; conditions: read-out: PPB (converted)
# [5] = Tmax in po dosed mouse; format: ADME, organism-based; conditions: in vivo
# [6] = Oral bioavailability in mouse; format: ADME, organism-based; conditions: in vivo
# [7] = Initial plasma concentration in iv dosed mouse; format: ADME, organism-based
# [8] = Clearance in iv dosed mouse; format: ADME, organism-based; conditions: in vivo
# [9] = Volume of distribution at steady state in iv dosed mouse; format: ADME, organism-based; conditions: in vivo, read-out: Vdss
# [10] = Cmax in mouse at 10 mg/kg; format: ADME, organism-based; design: dose 10 mg/kg; conditions: in vivo
# [11] = Cmax in mouse at 50 mg/kg; format: ADME, organism-based; design: dose 50 mg/kg; conditions: in vivo
# [12] = AUC (0 to infinity) in mouse at 2.5 mg/kg; format: ADME, organism-based; design: dose 2.5 mg/kg, time infinity; conditions: in vivo
# [13] = AUC (0 to infinity) in mouse at 50 mg/kg; format: ADME, organism-based; design: dose 50 mg/kg, time infinity; conditions: in vivo
# [14] = MRT in mouse at 2.5 mg/kg, po; format: ADME, organism-based; conditions: in vivo
# [15] = MRT in mouse at 10 mg/kg, po; format: ADME, organism-based; conditions: in vivo
# [16] = MRT in mouse at 50 mg/kg, po; format: ADME, organism-based; conditions: in vivo
# Mus musculus [17] = assay: Ratio of Cmax in mouse at 2.5 mg/kg, po to Cmax in mouse at 50 mg/kg, po; format: ADME, organism-based; conditions: in vivo
# Mus musculus [18] = assay: Ratio of Cmax in mouse at 2.5 mg/kg, po to Cmax in mouse at 100 mg/kg, po; format: ADME, organism-based; conditions: in vivo
# Mus musculus [19] = assay: Ratio of AUC (0 to infinity) in mouse at 2.5 mg/kg, po to Cmax in mouse at 50 mg/kg, po; format: ADME, organism-based; conditions: in vivo
# Mus musculus [20] = assay: Ratio of AUC (0 to infinity) in mouse at 2.5 mg/kg, po to Cmax in mouse at 100 mg/kg, po; format: ADME, organism-based; conditions: in vivo
# [21] = Toxicity in J:Nu mouse assessed as maximum tolerated dose at 10 to 120 mg/kg, po qd for 13 days; format: organism-based; conditions: in vivo
# Mus musculus [22] = assay: Toxicity in J:Nu mouse assessed as induction of adverse effects at 10 to 120 mg/kg, po qd for 13 days; format: organism-based; conditions: in vivo, 312 h
# Summary of the method: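 Oral once-daily dosing of J:Nu female mice (N = 4 per group) at 10, 30 and 60 mg/kg for 7 days. The 30 and 60 mg/kg groups were escalated to 90 and 120 mg/kg on days 8–13. Clinical signs and body weights were recorded every day.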
# Mus musculus [23] = assay: Toxicity in J:Nu mouse assessed as changes in organ weight at 30 mg/kg, po qd for 7 days followed by 90 mg/kg, po qd for 5 days from day 8 to 13 measured 48 hrs after post last dose by pathology analysis; format: organism-based; conditions: in vivo
# Summary of the method: (§1)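 In J:Nu female mice (N = 4 per group), dosing was oral once daily at 30 or 60 mg/kg in 5% NMP/10% PEG-400/15% Solutol/70% D5W for 7 days. Doses were then raised to 90 or 120 mg/kg respectively on days 8–13. Clinical signs and body weights were recorded daily. Gross pathology, with spleen and liver weights, was done 48 h after the last dose.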
# Mus musculus [24] = assay: Toxicity in J:Nu mouse assessed as changes in organ weight at 60 mg/kg, po qd for 7 days followed by 120 mg/kg, po qd for 5 days from day 8 to 13 measured 48 hrs after post last dose by pathology analysis; format: organism-based; conditions: in vivo; summary of the method: as §1
# Mus musculus [25] = assay: Toxicity in J:Nu mouse assessed as organ damage at 30 mg/kg, po qd for 7 days followed by 90 mg/kg, po qd for 5 days from day 8 to 13 measured 48 hrs after post last dose by pathology analysis; format: organism-based; conditions: in vivo; summary of the method: as §1
# [26] = Plasma concentration (7 hrs) in J:Nu mouse at 30 mg/kg, po qd for 7 days measured on day 1; format: ADME, organism-based
# Summary of the method: (§2)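 J:Nu female mice, N = 4 per group, dosed orally once daily at 10, 30 or 60 mg/kg in 5% NMP, 10% PEG-400, 15% Solutol, 70% D5W. Blood was sampled every other day, alternating Cmax and predose draws. Plasma concentration was taken 7 h after dosing.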
# [27] = Plasma concentration (7 hrs) in J:Nu mouse at 10 mg/kg, po qd for 7 days measured on day 5; format: ADME, organism-based; summary of the method: as §2
# [28] = Plasma concentration (7 hrs) in J:Nu mouse at 30 mg/kg, po qd for 7 days measured on day 5; format: ADME, organism-based; summary of the method: as §2
# [29] = Plasma concentration (7 hrs) in J:Nu mouse at 60 mg/kg, po qd for 7 days measured on day 5; format: ADME, organism-based; summary of the method: as §2
# [30] = Cmax in J:Nu mouse plasma at 30 mg/kg, po qd for 7 days followed by 90 mg/kg, po qd for 5 days from day 8 to 13; format: ADME, organism-based; design: dose 30 mg/kg, route oral
# Summary of the method: (§3)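 J:Nu female mice, N = 4 per group, dosed orally once daily at 10, 30 or 60 mpk in 5% NMP, 10% PEG-400, 15% Solutol, 70% D5W. The 30 and 60 mpk groups were raised to 90 and 120 mpk from day 8 to 13.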
# [31] = Dose normalized Cmax in J:Nu mouse plasma at 30 mg/kg, po qd for 7 days followed by 90 mg/kg, po qd for 5 days from day 8 to 13; format: ADME, organism-based; conditions: in vivo; summary of the method: as §3
# [32] = Dose normalized Cmax in J:Nu mouse plasma at 60 mg/kg, po qd for 7 days followed by 120 mg/kg, po qd for 5 days from day 8 to 13; format: ADME, organism-based; conditions: in vivo; summary of the method: as §3
# [33] = AUC (0 to infinity) in J:Nu mouse plasma at 10 mg/kg, po qd for 7 days; format: ADME, organism-based; design: dose 10 mg/kg, route oral, time infinity; summary of the method: as §3
# [34] = AUC (0 to infinity) in J:Nu mouse plasma at 60 mg/kg, po qd for 7 days followed by 120 mg/kg, po qd for 5 days from day 8 to 13; format: ADME, organism-based; design: dose 60 mg/kg, route oral, time infinity; summary of the method: as §3
# [35] = Dose normalized AUC (0 to infinity) in J:Nu mouse plasma at 10 mg/kg, po qd for 7 days; format: ADME, organism-based; conditions: in vivo, 168 h; summary of the method: as §3
# [36] = Dose normalized AUC (0 to infinity) in J:Nu mouse plasma at 30 mg/kg, po qd for 7 days followed by 90 mg/kg, po qd for 5 days from day 8 to 13; format: ADME, organism-based; conditions: in vivo; summary of the method: as §3
# [37] = Dose normalized AUC (0 to infinity) in J:Nu mouse plasma at 60 mg/kg, po qd for 7 days followed by 120 mg/kg, po qd for 5 days from day 8 to 13; format: ADME, organism-based; conditions: in vivo; summary of the method: as §3
compound,measurement,setting,value
Cc1nn(-c2nc(-c3ccc(Cl)c(Cl)c3)c(SC(C)C)s2)c(C(=O)O)c1-c1cc(Cl)cc(Cl)c1,IC50,Jurkat,500 nM
same,IC50,HCT-116 [1],600 nM
same,IC50,A2780,290 nM
same,IC50,NCI-H460,330 nM
same,IC50,MIA PaCa-2,320 nM
same,IC50,MCF7,260 nM
same,IC50,MCF-10A,35000 nM
same,IC50,B cell,> 40000 nM
same,Activity,HCT-116 [2],Active
same,solubility kinetic,[3],> 200 µM
same,fraction unbound,[4],0.027
same,Tmax,[5],5 h
same,bioavailability,[6],48.4%
same,C0,[7],3.19 µg/mL
same,clearance,[8],0.8 mL/min/kg
same,Vd,[9],0.444 L/kg
same,Cmax,[10],15.7 µg/mL
same,Cmax,[11],138 µg/mL
same,AUC(0-inf),[12],25.8 µg·h/mL
same,AUC(0-inf),[13],2250 µg·h/mL
same,MRT,[14],15.1 h
same,MRT,[15],10.1 h
same,MRT,[16],9.3 h
same,Ratio,Mus musculus [17],8.8
same,Ratio,Mus musculus [18],0.9
same,Ratio,Mus musculus [19],8.7
same,Ratio,Mus musculus [20],1.4
same,MTD at 312 h,[21],90 mg/kg
same,Activity,Mus musculus [22],Non-Toxic
same,Activity,Mus musculus [23],Non-Toxic
same,Activity,Mus musculus [24],Non-Toxic
same,Activity,Mus musculus [25],Non-Toxic
same,concentration at 7 h,[26],63.6 µg/mL
same,concentration at 7 h,[27],18.2 µg/mL
same,concentration at 7 h,[28],57.3 µg/mL
same,concentration at 7 h,[29],79.8 µg/mL
same,Cmax,[30],134 µg/mL
same,Cmax/dose,[31],1.4943 µg/mL
same,Cmax/dose,[32],1.0665 µg/mL
same,AUC(0-inf),[33],330 µg·h/mL
same,AUC(0-inf),[34],1540 µg·h/mL
same,AUC/dose,[35],33000 ng·kg·h/mL/mg
same,AUC/dose,[36],16500 ng·kg·h/mL/mg
same,AUC/dose,[37],12800 ng·kg·h/mL/mg
